pIC50: −log10 of the molar value.
What was measured:
[1] = target: T1, C-C chemokine receptor type 3 (Homo sapiens) (UniProt P51677); experiment: Displacement of [125I]eotaxin from human CCR3 receptor expressed in CHO cells at 0.3 uM; type: cell-based
T1 sequence (whole entry): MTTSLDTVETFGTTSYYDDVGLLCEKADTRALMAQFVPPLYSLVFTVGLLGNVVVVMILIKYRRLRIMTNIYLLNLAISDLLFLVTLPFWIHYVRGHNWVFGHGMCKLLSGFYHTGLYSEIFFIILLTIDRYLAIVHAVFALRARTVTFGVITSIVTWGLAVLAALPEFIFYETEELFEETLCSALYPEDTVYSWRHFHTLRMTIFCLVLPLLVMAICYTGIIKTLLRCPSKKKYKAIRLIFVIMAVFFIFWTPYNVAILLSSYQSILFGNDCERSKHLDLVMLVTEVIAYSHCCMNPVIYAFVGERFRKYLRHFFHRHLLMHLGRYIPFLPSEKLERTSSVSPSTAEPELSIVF

[2] = target: Cytochrome P450 2D6 (Homo sapiens, UniProt P10635)
Cytochrome P450 2D6, sequence (P10635 whole entry): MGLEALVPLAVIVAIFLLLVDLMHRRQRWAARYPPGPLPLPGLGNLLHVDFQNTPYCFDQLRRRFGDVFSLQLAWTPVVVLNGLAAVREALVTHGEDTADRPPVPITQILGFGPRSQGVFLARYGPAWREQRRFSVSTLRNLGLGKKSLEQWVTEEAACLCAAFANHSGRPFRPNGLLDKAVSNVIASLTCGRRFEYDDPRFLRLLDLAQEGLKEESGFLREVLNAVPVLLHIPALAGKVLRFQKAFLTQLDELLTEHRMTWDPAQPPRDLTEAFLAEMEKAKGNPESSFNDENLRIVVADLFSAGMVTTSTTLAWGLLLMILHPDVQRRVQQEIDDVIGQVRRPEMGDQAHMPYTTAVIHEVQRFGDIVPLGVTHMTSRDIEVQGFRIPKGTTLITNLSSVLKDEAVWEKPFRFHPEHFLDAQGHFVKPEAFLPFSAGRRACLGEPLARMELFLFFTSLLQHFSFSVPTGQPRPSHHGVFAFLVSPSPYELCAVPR

[3] = target: T2, C-C chemokine receptor type 3 (Homo sapiens, UniProt P51677); experiment: Displacement of [125I]eotaxin from human CCR3 receptor expressed in CHO cells; type: cell-based
T2 sequence (P51677 whole entry): T1 sequence (whole entry)

[4] = Metabolic stability assessed as clearance in human liver microsomes; type: ADME, Microsome
[5] = Bioavailability in mouse at 10 mg/kg, po; type: ADME, organism-based; conditions: in vivo
[6] = AUC in dog at 10 mg/kg, po; type: ADME, organism-based, Canis lupus familiaris; design: dose 10 mg/kg, route oral; conditions: plasma
[7] = AUC in cynomolgus monkey at 10 mg/kg, po; type: ADME, organism-based, Macaca fascicularis; design: dose 10 mg/kg, route oral; conditions: plasma
[8] = Bioavailability in cynomolgus monkey at 10 mg/kg, po; type: ADME, organism-based, Macaca fascicularis; conditions: in vivo
[9] = Bioavailability in rat at 50 mg/kg, po; type: ADME, organism-based; conditions: in vivo
[10] = Cmax in rat at 50 mg/kg, po; type: ADME, organism-based; design: dose 50 mg/kg, route oral; conditions: in vivo
[11] = system: Cynomolgus monkey; experiment: Reduction of eosinophilia in Ascaris suum-challenged cynomolgus monkey at 5 mg/kg, po bid 2 hrs administered before pathogen challenge after 10 hrs; type: functional, Macaca fascicularis; design: scale not given: the % may be the effect or the level left
Procedure, shortened: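 Cross-over design in five cynomolgus monkeys given vehicle or compound orally at 5 mg/kg b.i.d., 2 h before and 10 h after Ascaris suum aerosol challenge. Bronchoalveolar lavage was done 24 h after challenge and eosinophils were counted. Trough plasma levels were measured.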

[12] = Bioavailability in dog at 10 mg/kg, po; type: ADME, organism-based, Canis lupus familiaris; conditions: in vivo
[13] = Cmax in chimpanzee at 2 mg/kg, po; type: ADME, organism-based, Pan troglodytes; design: dose 2 mg/kg, route oral; conditions: in vivo
[14] = target: T2, C-C chemokine receptor type 3; experiment: Antagonist activity at human CCR3 receptor in human eosinophil assessed as inhibition of eotaxin-stimulated intracellular calcium flux; type: functional, cell-based
[15] = Cmax in mouse at 10 mg/kg, po; type: ADME, organism-based; design: dose 10 mg/kg, route oral; conditions: in vivo
[16] = AUC in rat at 50 mg/kg, po; type: ADME, organism-based; design: dose 50 mg/kg, route oral; conditions: plasma
[17] = AUC in chimpanzee at 2 mg/kg, po; type: ADME, organism-based, Pan troglodytes; design: dose 2 mg/kg, route oral; conditions: plasma
[18] = AUC in mouse at 10 mg/kg, po; type: ADME, organism-based; design: dose 10 mg/kg, route oral; conditions: plasma
[19] = Cmax in cynomolgus monkey at 10 mg/kg, po; type: ADME, organism-based, Macaca fascicularis; design: dose 10 mg/kg, route oral; conditions: in vivo
[20] = Bioavailability in chimpanzee at 2 mg/kg, po; type: ADME, organism-based, Pan troglodytes; conditions: in vivo
[21] = Cmax in dog at 10 mg/kg, po; type: ADME, organism-based, Canis lupus familiaris; design: dose 10 mg/kg, route oral; conditions: in vivo

Compound | pIC50 [2] | pIC50 [3] | also measured
C[C@H](CCN1CCC[C@@H](Cc2ccc(F)cc2)C1)NC(=O)Nc1cc(-n2cccn2)cc(-n2cccn2)c1 | 5.52 | 8.77 | 
CCC[C@H](CCN1CCC[C@@H](Cc2ccc(F)cc2)C1)NC(=O)Nc1cc(-c2nnnn2C)cc(C(C)(C)O)c1 | 6.00 | 8.82 | CLhep predicted [4]: 17 mL/min/kg
CC(=O)c1cc(NC(=O)N[C@@H](C)CCN2CCC[C@@H](Cc3ccc(F)cc3)C2)cc(C(C)=O)c1 |  | 8.24 | 
CCc1cc(NC(=O)N[C@H](C)[C@H](CN2CCC[C@@H](Cc3ccc(F)cc3)C2)N(C)C)cc(-c2nnnn2C)c1 |  | 9.30 | 
CC(=O)c1cc(NC(=O)N[C@H](C)CCN2CCC[C@@H](Cc3ccc(F)cc3)C2)cc(C(C)=O)c1 |  | 8.57 | 
C[C@H](CCN1CCC[C@@H](Cc2ccc(F)cc2)C1)NC(=O)Nc1cc(-n2ccnn2)cc(-n2ccnn2)c1 |  | 8.70 | 
CC(C)c1cc(NC(=O)NCCCN2CCC[C@@H](Cc3ccc(F)cc3)C2)cc(-c2nnnn2C)c1 |  | 8.59 | 
CCc1cc(NC(=O)NCCCN2CCC[C@@H](Cc3ccc(F)cc3)C2)cc(-c2nnnn2C)c1 |  | 9.00 | 
CC[C@H](CCN1CCC[C@@H](Cc2ccc(F)cc2)C1)NC(=O)Nc1cc(-c2nnnn2C)cc(C(C)(C)O)c1 | 5.09 | 8.62 | CLhep predicted [4]: 15 mL/min/kg
O=C(NCCCN1CCC[C@@H](Cc2ccc(F)cc2)C1)Nc1cc(-n2cccn2)cc(-n2cccn2)c1 | 5.55 | 8.80 | 
C[C@H](CCN1CCC[C@@H](Cc2ccc(F)cc2)C1)NC(=O)Nc1cc(-c2nnnn2C)cc(C(C)(C)O)c1 |  | 9.15 | CLhep predicted [4]: 12 mL/min/kg

Further lines, with some results ahead:

pIC50 [2] | pIC50 [3] | Compound | also measured
< 4.00 |  | C[C@@H](CC(=O)N1CCC[C@@H](Cc2ccc(F)cc2)C1)NC(=O)Nc1cccc(-c2nnnn2C)c1 | Activity [1]: 37%
 | 8.89 | C[C@H](CCN1CCC[C@@H](Cc2ccc(F)cc2)C1)NC(=O)Nc1cccc(-c2nnnn2C)c1 | 
 | 8.59 | CC(C)c1cc(NC(=O)N[C@H](C)CCN2CCC[C@@H](Cc3ccc(F)cc3)C2)cc(-c2nnnn2C)c1 | 
 | 8.70 | CCc1cc(NC(=O)N[C@H](C)CCN2CCC[C@@H](Cc3ccc(F)cc3)C2)cc(-c2nnnn2C)c1 | 
5.36 | 8.38 | C[C@H](CC(=O)N1CCC[C@@H](Cc2ccc(F)cc2)C1)NC(=O)Nc1cccc(-c2nnnn2C)c1 | 
 | 8.40 | C[C@@H](CCN1CCC[C@@H](Cc2ccc(F)cc2)C1)NC(=O)Nc1cccc(-c2nnnn2C)c1 | 
5.59 |  | C[C@@H](NC(=O)Nc1cccc(-c2nnnn2C)c1)[C@@H](O)CN1CCC[C@@H](Cc2ccc(F)cc2)C1 | bioavailability [5]: 57%; AUC [6]: 2.74 µM·h; AUC [7]: 1.05 µM·h; bioavailability [8]: 19%; bioavailability [9]: 45%; Cmax [10]: 3170 nM; Activity [11]: 82%; bioavailability [12]: 17%; Cmax [13]: 173 nM; pIC50 [14]: 9.06; Cmax [15]: 1540 nM; AUC [16]: 21.3 µM·h; AUC [17]: 0.639 µM·h; AUC [18]: 3.15 µM·h; Cmax [19]: 561 nM; bioavailability [20]: 16%; Cmax [21]: 926 nM
 | 8.82 | CC(=O)c1cc(NC(=O)N[C@H](C)CCN2CCC[C@@H](Cc3ccc(F)cc3)C2)cc(-c2nnnn2C)c1 | 
 | 8.77 | C[C@H](CCN1CCC[C@@H](Cc2ccc(F)cc2)C1)NC(=O)Nc1cc(Br)cc(-c2nnnn2C)c1 | 
 | 8.92 | Cc1cc(NC(=O)N[C@H](C)CCN2CCC[C@@H](Cc3ccc(F)cc3)C2)cc(-c2nnnn2C)c1 | 

Reference: ChEMBL document CHEMBL1142350, “From rigid cyclic templates to conformationally stabilized acyclic scaffolds. Part I: the discovery of CCR3 antagonist development candidate BMS-639623 with picomolar inhibition potency against eosinophil chemotaxis” (Bioorg Med Chem Lett, 2008)
